According to ChEMBL document CHEMBL4011639, “Discovery of Novel Nucleotide Prodrugs with Improved Potency Against HCV Variants Carrying NS5B S282T Mutation” (J Med Chem, 2017):

Key:
[1] = Drug metabolism in human HuH7 cells assessed as carboxylesterase-mediated (S)-isopropyl 2-((S)-(((2R,3R,4R,5R)-5-(4-amino-2-oxopyrimidin-1(2H)-yl)-4-fluoro-3-hydroxy-4-methyltetrahydrofuran-2-yl)methoxy)(phenoxy)phosphoryloxy)propanoate metabolite formation at 50 uM after 48 hrs by LC/MS/MS analysis; assay type: ADME; conditions: cell-based
How it was run: (§1)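 Huh-7 cells plated at 0.35 million/mL in DMEM with 10% FBS (about 1 million per well at dosing) and grown 18 h. At each time point cells were washed with cold saline and lysed in methanol with internal standard. Semiquantified by LC/MS/MS MRM as Δ mean peak-area ratio relative to t0.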

UMP-CMP kinase = target: T1, UMP-CMP kinase (Homo sapiens, UniProt P30085); assay: Drug metabolism in human HuH7 cells assessed as UMP-CMP kinase-mediated ((2R,3R,4R,5R)-5-(4-amino-2-oxopyrimidin-1(2H)-yl)-4-fluoro-3-hydroxy-4-methyltetrahydrofuran-2-yl)methyl dihydrogen phosphate metabolite formation at 50 uM after 48 hrs by LC/MS/MS analysis; assay type: ADME, cell-based; how it was run: as §1
T1 sequence (P30085 whole entry): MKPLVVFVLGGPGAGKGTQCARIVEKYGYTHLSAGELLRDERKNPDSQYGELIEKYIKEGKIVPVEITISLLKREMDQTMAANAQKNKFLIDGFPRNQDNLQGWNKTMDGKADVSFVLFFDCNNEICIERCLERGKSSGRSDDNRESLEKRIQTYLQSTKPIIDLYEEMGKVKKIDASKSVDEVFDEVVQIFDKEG

[2] = Half life in human liver S9 fraction at 10 uM by LC/MS/MS analysis; assay type: ADME
How it was run: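 Compound at 10 μM working solution (1% DMSO, 5% MeOH in 100 mM Tris) incubated at 37 °C with human liver S9 at 1 mg protein/mL final. Reactions stopped with cold acetonitrile containing tolbutamide internal standard at 0, 5, 10, 20, 30 and 60 min. Parent measured by LC/MS/MS (MRM) as analyte/IS peak area ratio, given as percent remaining versus 0 min; half-life fitted.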

Mus musculus [3] = assay: Acute toxicity in ICR mouse assessed as mortality at 150 to 1800 mg/kg, administered via oral gavage measured once a day over 14 days; assay type: organism-based; conditions: in vivo, 336 h
How it was run: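 ICR mice, 22−25 g, 5 per sex per group. Single oral gavage at 150, 500, 1200 or 1800 mg/kg in vehicle of 30% PEG400/30% Tween 20/20% corn oil/20% water, with a vehicle control. Mortality, morbidity, clinical signs and body weight change recorded once daily for 14 days.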

Mus musculus [4] = assay: Subacute toxicity in ICR mouse assessed as body weight loss at 100 to 1000 mg/kg, administered once a day via oral gavage for 14 days; assay type: organism-based; conditions: in vivo, 336 h
How it was run: (§2)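 ICR mice, 22−25 g, 5 per sex per group, gavaged daily for 14 days at 100, 500 or 1000 mg/kg in 30% PEG400/30% Tween 20/20% corn oil/20% water, with a vehicle control group. Observed daily for body weight change, skin and fur, inflammation and necrosis. Animals anesthetized on day 15; organ weights (liver, kidney) taken. Serum SGOT/SGPT compared with controls.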

[5] = AUClast in Beagle dog at 150 mg/kg, administered via oral gavage measured up to 24 hrs post dose by LC/MS/MS analysis; assay type: ADME, organism-based, Canis lupus familiaris; design: dose 150 mg/kg, time < 24 hr, route oral; conditions: in vivo
How it was run: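 Beagle dogs, 3 per sex, given a single oral gavage dose of 150 mg/kg in 20% w/v hydroxypropyl-β-cyclodextrin in water, 2.5 mL/kg. K2EDTA blood taken by venipuncture at 0.5, 0.75, 1, 2, 4, 6, 8, 12 and 24 h. Plasma extracted with ice-cold acetonitrile, then LC/MS/MS in positive MRM mode with zolpidem as internal standard. Noncompartmental analysis; mean ± SD.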

Mus musculus [6] = assay: Subacute toxicity in ICR mouse assessed as macroscopic pathologic findings at 100 to 1000 mg/kg, administered once a day via oral gavage for 14 days; assay type: organism-based; conditions: in vivo, 336 h; how it was run: as §2
[7] = Drug metabolism in human HuH7 cells assessed as carboxylesterase-mediated (S)-2-((S)-(((2R,3R,4R,5R)-5-(4-amino-2-oxopyrimidin-1(2H)-yl)-4-fluoro-3-hydroxy-4-methyltetrahydrofuran-2-yl)methoxy)(hydroxy)phosphoryloxy)propanoic acid metabolite formation at 50 uM after 48 hrs by LC/MS/MS analysis; assay type: ADME, cell-based; how it was run: as §1
[8] = Drug metabolism in human HuH7 cells assessed as carboxylesterase-mediated (S)-2-((S)-(((2R,3R,4R,5R)-5-(4-amino-2-oxopyrimidin-1(2H)-yl)-4-fluoro-3-hydroxy-4-methyltetrahydrofuran-2-yl)methoxy)(hydroxy)phosphoryloxy)propanoic acid metabolite formation at 50 uM after 24 hrs by LC/MS/MS analysis; assay type: ADME, cell-based; how it was run: as §1
Mus musculus [9] = assay: Subacute toxicity in ICR mouse assessed as clinical signs of toxicity at 100 to 1000 mg/kg, administered once a day via oral gavage for 14 days; assay type: organism-based; conditions: in vivo, 336 h; how it was run: as §2
Mus musculus [10] = assay: Subacute toxicity in ICR mouse assessed as effect on hepatic perilobular vein at 100 to 1000 mg/kg, administered once a day via oral gavage for 14 days by hematoxylin/eosin-staining based microscopic analysis; assay type: organism-based; conditions: in vivo, 336 h
How it was run: (§3)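 Same 14-day daily oral gavage design as the subacute study (ICR mice, 5 per sex per group, 100/500/1000 mg/kg or vehicle). Liver and kidney taken after anesthesia on day 15, processed routinely, cut as 5 μm paraffin sections, stained with hematoxylin and eosin and examined microscopically.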

Mus musculus [11] = assay: Subacute toxicity in ICR mouse assessed as effect on appearance of hepatocytes at 100 to 1000 mg/kg, administered once a day via oral gavage for 14 days by hematoxylin/eosin-staining based microscopic analysis; assay type: organism-based; conditions: in vivo, 336 h; how it was run: as §3
Mus musculus [12] = assay: Subacute toxicity in ICR mouse assessed as alteration in basic levels of SGPT at 100 to 1000 mg/kg, administered once a day via oral gavage for 14 days; assay type: organism-based; conditions: in vivo, 336 h; how it was run: as §2
Liver carboxylesterase 1 = target: T2, Liver carboxylesterase 1 (Homo sapiens, UniProt P23141); assay: Drug metabolism in human HuH7 cells assessed as carboxylesterase 1-mediated (S)-2-((R)-(((2R,3R,4R,5R)-5-(4-butyramido-2-oxopyrimidin-1(2H)-yl)-4-fluoro-3-hydroxy-4-methyltetrahydrofuran-2-yl)methoxy)(hydroxy)phosphorylamino)propanoic acid metabolite formation at 50 uM after 24 hrs by LC/MS/MS analysis; assay type: ADME, cell-based; how it was run: as §1
T2 sequence (P23141 whole entry): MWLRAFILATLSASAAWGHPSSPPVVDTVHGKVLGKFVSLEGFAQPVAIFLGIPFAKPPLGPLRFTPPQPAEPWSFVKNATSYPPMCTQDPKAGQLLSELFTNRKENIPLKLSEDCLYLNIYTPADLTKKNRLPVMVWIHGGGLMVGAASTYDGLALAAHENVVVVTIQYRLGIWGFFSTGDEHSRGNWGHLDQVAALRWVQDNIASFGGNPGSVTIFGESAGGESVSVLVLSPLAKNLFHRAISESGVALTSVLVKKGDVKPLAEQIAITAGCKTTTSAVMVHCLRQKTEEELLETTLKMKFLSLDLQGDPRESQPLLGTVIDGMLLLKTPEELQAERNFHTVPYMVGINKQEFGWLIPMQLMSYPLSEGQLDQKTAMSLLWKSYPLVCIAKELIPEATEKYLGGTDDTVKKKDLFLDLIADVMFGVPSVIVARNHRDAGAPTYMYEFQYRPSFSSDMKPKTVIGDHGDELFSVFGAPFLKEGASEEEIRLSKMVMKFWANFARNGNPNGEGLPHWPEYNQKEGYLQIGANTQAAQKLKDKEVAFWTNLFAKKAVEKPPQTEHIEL

CCCC(=O)Nc1ccn([C@@H]2O[C@H](CO[P@@](=O)(N[C@@H](C)C(=O)OC(C)C)Oc3ccccc3)[C@@H](O)[C@@]2(C)F)c(=O)n1
248 ng·h/mL: AUC(0-t) at 24 h [5]
9.6 min: half-life at 10 µM [2]
Non-Toxic: Activity (Mus musculus [3]) | Activity (Mus musculus [4]) | Activity (Mus musculus [6]) | Activity (Mus musculus [9]) | Activity (Mus musculus [10]) | Activity (Mus musculus [11]) | Activity (Mus musculus [12])
Metabolite_Detected: Drug metabolism [1] | Drug metabolism (UMP-CMP kinase) | Drug metabolism [7] | Drug metabolism [8] | Drug metabolism (Liver carboxylesterase 1)
